Measured values pooled from the literature.
Protocols differ between the studies behind these lines.
Target: SNF-related serine/threonine-protein kinase (SNRK, Homo sapiens, UniProt Q9NRH2)
Residues used in one study (Q9NRH2 1-765): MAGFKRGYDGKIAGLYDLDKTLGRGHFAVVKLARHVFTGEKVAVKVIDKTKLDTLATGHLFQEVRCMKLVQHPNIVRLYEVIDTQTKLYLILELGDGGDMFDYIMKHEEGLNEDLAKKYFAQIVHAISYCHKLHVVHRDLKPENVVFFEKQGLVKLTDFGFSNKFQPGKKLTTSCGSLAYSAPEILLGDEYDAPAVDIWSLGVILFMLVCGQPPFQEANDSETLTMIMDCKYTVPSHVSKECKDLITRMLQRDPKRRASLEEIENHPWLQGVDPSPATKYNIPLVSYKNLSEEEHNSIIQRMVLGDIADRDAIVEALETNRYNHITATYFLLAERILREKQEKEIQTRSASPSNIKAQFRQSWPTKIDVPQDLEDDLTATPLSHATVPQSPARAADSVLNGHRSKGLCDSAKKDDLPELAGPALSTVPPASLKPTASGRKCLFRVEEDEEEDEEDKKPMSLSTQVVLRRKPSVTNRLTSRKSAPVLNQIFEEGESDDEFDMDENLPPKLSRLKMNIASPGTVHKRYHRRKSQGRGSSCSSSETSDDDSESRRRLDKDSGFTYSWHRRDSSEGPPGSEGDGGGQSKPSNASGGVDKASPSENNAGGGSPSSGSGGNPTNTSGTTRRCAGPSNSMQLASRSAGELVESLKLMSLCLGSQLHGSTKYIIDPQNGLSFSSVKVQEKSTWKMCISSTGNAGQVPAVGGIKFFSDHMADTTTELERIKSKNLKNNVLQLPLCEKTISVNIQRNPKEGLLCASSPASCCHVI

| Compound | observed | technique | tested at | remaining binding [%] |
| --- | --- | --- | --- | --- |
| C[C@H]1CCN(c2nccc(-c3cnn4ncccc34)n2)C1 | binding |  | 1 µM | 81 |
| O=C(NCC1CCOCC1)c1n[nH]cc1NC(=O)c1c(F)cccc1F | binding | competition with immobilised ligand | 1 µM | 84 |
| CNC(=O)[C@@H]1CC[C@@H](n2c(-c3ccc4cnccc4c3)nc3ccc(C(=O)NCc4cccc(C(N)=O)c4)cc32)C1 | binding | competition with immobilised ligand | 1 µM | 100 |
| N[C@@H]1CCN(c2nccc(-c3cnn4ncccc34)n2)C1 | binding |  | 1 µM | 100 |
| O=C(c1ccc(Nc2ncc(Cl)c(-c3ccc(Cl)s3)n2)cc1)N1CCC(N2CCCC2)CC1 | binding | competition with immobilised ligand | 1 µM | 87 |
| COc1ccc2c(c1)O[C@@H](c1ccc(OC)c(OC)c1)C[C@H]2NC(=O)C1(c2ccc3c(c2)OC(F)(F)O3)CC1 | cell-free assay | competition with immobilised ligand | 1 µM | 90 |
| c1cncc(-c2cccc(Nc3nccc(NC4CCCCC4)n3)c2)c1 | binding | competition with immobilised ligand | 10 µM | 69 |
| F[C@@H]1CCN(c2nccc(-c3cnn4ncccc34)n2)C1 | binding |  | 1 µM | 100 |
| O=C(NCCCN1CCOCC1)c1ccc(Nc2nccc(-c3cc4ccccc4s3)n2)cc1 | binding | competition with immobilised ligand | 1 µM | 99 |
| CS(=O)(=O)N1CCCC(NC(=O)[C@H](CCC2CCCCC2)NC(=O)c2ccc(CNc3ncnc4c3nnn4-c3ccccc3)cc2)C1 (stereo partly shown) | cell-free assay | competition with immobilised ligand | 0.1 µM | 81 |
| CN(c1nccc(-c2cnn3ncccc23)n1)C1CC1 | binding |  | 1 µM | 100 |
| CCN1CCN(Cc2ccc(C(=O)Nc3ccc(C)c(Oc4ccc5c(c4)CC(=O)N5)c3)cc2C(F)(F)F)CC1 | binding | competition with immobilised ligand | 1 µM | 98 |
| Nc1ncc2c(n1)-c1c([nH]c3ccc(C#CC4CC4)cc13)CCCC2 | binding | competition with immobilised ligand | 1 µM | 88 |
| COc1cc(-c2cn(C3CCc4c(F)cccc4N(CC(F)(F)F)C3=O)nn2)ccc1-n1cnc(C)c1 (stereo not shown) | cell-free assay | competition with immobilised ligand | 1 µM | 100 |
| COc1cnc(Nc2cccc(S(N)(=O)=O)c2)nc1N1CCN(c2ccccc2)CC1 | binding | competition with immobilised ligand | 1 µM | 88 |
| C[C@H](c1ccnc(Nc2nc3ccc(-c4cc(N(C)C)ncn4)cc3[nH]2)c1)N1CCN(C(=O)CC(F)(F)F)CC1 | cell-free assay | competition with immobilised ligand | 0.1 µM | 100 |
| c1cnn2ncc(-c3ccnc(N4CCC45COC5)n3)c2c1 | binding |  | 1 µM | 67 |
| O=C(c1ccc(Nc2ncc(Cl)c(-c3cc4ccccc4s3)n2)cc1)N1CCC(N2CCCC2)CC1 | binding | competition with immobilised ligand | 1 µM | 87 |
| CN(CCCC(F)(F)F)c1nccc(-c2cnn3ncccc23)n1 | binding |  | 1 µM | 100 |
| CO[C@@H](C)c1c(Nc2ccc([C@H](N(C)C(=O)C3CCS(=O)(=O)CC3)C(F)(F)F)cc2)cnc2cc(Cl)nn12 | cell-free assay | competition with immobilised ligand | 1 µM | 100 |
| COc1ccnn2ncc(-c3ccnc(N(C)C)n3)c12 | binding |  | 1 µM | 93 |
| O=c1nc(-c2ccccn2)sc2ccccc12 | binding | competition with immobilised ligand | 1 µM | 100 |
